Reference: the EternaBench riboswitch data

System: MS2 coat protein
Assay: apparent Kd, MS2 coat protein; higher = weaker binding; RNA-MaP array; FMN 200 µM where present
Procedure, shortened: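 Binding was read on Illumina sequencing-chip clusters where stalled E. coli RNA polymerase had transcribed each design. A titration of SNAP-549-labelled MS2 coat protein began at 0.7 or 1.5 nM and doubled to 3 µM, once without ligand and once with constant ligand, in 100 mM Tris-HCl pH 7.5, 80 mM KCl, 4 mM MgCl2, BSA, DTT, yeast tRNA and Tween-20. The apparent Kd is the median of filtered per-cluster binding-curve fits, based on green signal normalised to red-channel RNA signal and control-cluster median Fmax.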

[1] = designed as: OFF switch for flavin mononucleotide, no ligand
[2] = ligand present: flavin mononucleotide, designed as: OFF switch for flavin mononucleotide
[3] = designed as: ON switch for flavin mononucleotide, no ligand
[4] = ligand present: flavin mononucleotide, designed as: ON switch for flavin mononucleotide

Sequence | apparent Kd [1] [nM] | apparent Kd [2] [nM] | apparent Kd [3] [nM] | apparent Kd [4] [nM]
GGGUACAGUGAGAAGGUCUGCGGAUUCCUUAACAUGAGGAUCACCCAUGUAGAAGGAUAUCACAGGUAAAGGUCGUCUAACGAU | 5.49 | 6.82 |  | 
GGGUACAUCGGAGGAUAUCAUGUAAAUACAUGAGGAUCACCCAUGUCGAUGCAGACAUCGGAGAUUGAGAAGGCCGAUGUACCG |  |  | 974 | 78.4
AAUAGUAUUGUAGGAUAUGUUAUUUUCUAACAUGAGGAUCACCCAUGUAAUAUAGGGUUGUUUCUACAGAAGGACAAUUUAUUA |  |  | 509 | 387
UGGUACUAGGGAGGAUAUGGGAAGAUACAUGAGGAUCACCCAUGUUUAAGAAUGCCGAGAGGCAACUAGAAGGCGCUAGUACCU |  |  | 710 | 90.9
GUGGUCAGACAUGAGGAUCACCCAUGUGGAAUAAAUAAGGUUUAGGAUAUGGAAUAUAGGAUAUACCAGAAGGAAGGGUUGGUG |  |  | 125 | 135
UUCUUUCCUCAUGUACAUGAGGAACAUGAGGAUCACCCAUGUAGAAGGAUUUCAAUUAAAUUAAAAUAGGAUAUACAUCUAUUU | 10.4 | 9.34 |  | 
GGGUUGGGAGGAUAUCCAAUAUAUGACAUGAGGAUCACCCAUGUUUCCACUCGUACCUCCGGAGAAGGCCCAUCCC | 22.9 | 21.1 |  | 
GCAGGCUUCGAGAAGGACAUGAGGAUCACCCAUGUGCGUGUGAAGCAGCCGUGAGGCUGCAUCAUGUAGGAUAUCGGAGUCUGA | 74.5 | 500 |  | 
UCUUAUUGCAAGGAUAUGCAAAUUAUUAUUAAUGCAGAAGGUGCUACAUGAGGAUCACCCAUGUUUCCGGGUUU | 45 | 161 |  | 
UUUUAACAUGAGGAUCACCCAUGUGAGGAUAUCGAAAUUUAUAUUAAUAUUAAUUUAUCGAGAAGGCACAUUUU | 107 | 133 |  | 
AACAGCUCGUCAGGAUAUAUUUACUUAUAUUGUAUUUAUGUACAUGAGGAUCACCCAUGUUGUUAGUAGAAGGGACGAGCUGAA | 7.42 | 7.32 |  | 
AGUCGGAGCAGAGGAUAUACAUGAGGAUCACCCAUGUAAAUGGAAGAAGACUGGAAACAGUCAAUGUAGAAGGCUGCUCCGACA | 121 | 625 |  | 
AUAAACGAUCAGGAUAUAUCAAAUCAUAGCUUGAUAGAAGGGAUCACAUGAGGAUCACCCAUGUGAUCUUCUUA | 14 | 15.8 |  | 
AAGCUAACCACAGGAUAUCCACAUGAGGAUCACCCAUGUUGCUGAAGAGCAGGAGAAGGGUGGUGGGCAGAGUGCGCUGUCGUG |  |  | 53.5 | 8.75
GUAACAUGAGGAUCACCCAUGUAUAGAACACUCAAUAGAUCUGAGGAUAUAGUGGAAUUUACACACUAGAAGGCAGUGGGUGCA |  |  | 75.3 | 33.6
GUAGAACAUGAGGAUCACCCAUGUGAAGACGCAUGAGGAUAUGUCCGUACCUAGCAUACGAUAGAAGGCAUGGUAC |  |  | 69.2 | 88.2
ACAUACAUUCGAGGAUAUCGGUGAUUAAUUUUACGAGAAGGCGAUUUAAGGCAUAAUGCUUUAGACAUGAGGAUCACCCAUGUA |  |  | 72.9 | 34.4
CUUUCGUGAGGAUAUGUGGCUUCGAUCGUGAGAUCGAGGCUACAGAAGGCACAUGAGGAUCACCCAUGUUCCUC | 38.8 | 487 |  | 
AGUGUCAUUUAGAAGGCCUCAUGACAUGAGGAUCACCCAUGUUAUCAUGGGAGGAUAUGGAUGAUAUAGUUAUGUUUCGUAGUA |  |  | 307 | 112
UUUUUUUUUAGAGGAUAUAUUGUGUGUUAUAUAAUAGAAGGCUAAACAAACAUGAGGAUCACCCAUGUUGUCCAUGUCGUCGGC |  |  | 15.3 | 20.7
ACGAAGAUACAGAAGGGUAUAUUAGUUAAUUAUAAUUUGGUUAUGCACUACAGGAUAUGUUUAACAUGAGGAUCACCCAUGUUC |  |  | 13.9 | 10.8
AAAACAUGAGGAUCACCCAUGUUUAGAUCGGUCAAUAGAAGUGAGGAUAUACGAAGUUAAGGCUGGUAGAAGGCACUGGGUACA |  |  | 32.4 | 32.2
UCAUAAUUGAUCCUAUUUACCAACAUGAGGAUCACCCAUGUGCAGGAUAUGCUAAAGAUAGAUAAGCAGAAGGGCAAAUACAUA | 162 | 756 |  | 
AGCUGUGGCCAAGGAUAUCUAACCUUAAAUACCGACGUAUAGUCGGACAUGAGGAUCACCCAUGUGGAGAAGGUGGUCUCAGCA | 25.3 | 37.3 |  | 

Sequence | apparent Kd [1] [nM] | apparent Kd [2] [nM] | apparent Kd [3] [nM] | apparent Kd [4] [nM]
GAAGCUAUCGGAGGAUAUUCAUAGCCGAAAGGCACAUGAGGAUCACCCAUGUGCGGAAACGCUUGGGAGAAGGCCGAUAGCUUC |  |  | 25.4 | 14.7
CUGAUGUUAGGAUAUCAGGCUGCGCGCGAAGGCGGACGGCAUGAGAAGGAACAUGAGGAUCACCCAUGUGACGA | 32.6 | 103 |  | 
CACGGGUCAGGAUAUUGUUAGUUUAGUUGUUUGUAUUAGUUCGAGAAGGGACAUGAGGAUCACCCAUGUGGUCA | 285 | 269 |  | 
UUGAUAAGGAGAGGAUAUUGACAUGAGGAUCACCCAUGUACAUGGGAGUAUUUACUGAAUUCUUACGAGAAGGCUUACAUAUUU | 165 | 115 |  | 
GGCAGAGACGUUAACAUGAGGAUCACCCAUGUCGAAGGAGAUGAGGAUAUCGUAUACGAUGUAUAUGAGAAGGCAUGGUCUGCC |  |  | 18.8 | 7.6
GUCAGCUCGUGAGGAUAUACAACACUGCUUCGGCAGUGUAUUAAGAUCACAUGAGGAUCACCCAUGUAGAAGGCACGAGCUGAC | 12.9 | 251 |  | 
AUGUGGUGCGUAGGAUAUCAUUGAGGAAAACCCUGAGAAGGACGUGAGGACAUGAGGAUCACCCAUGUGGAUCACCCAUGUCAU | 237 | 237 |  | 
UUUUACCGAGGAUAUACAUUUUUUUUAUUAUCCUCAUUAUUACAUGAGGAUCACCCAUGUAGAAGGCGGAUUUU | 52.9 | 112 |  | 
ACAUGAGGAUCACCCAUGUGUGCAUAGGAUAUUGAGGAUUUGGGAUGUUUUUUUGGAUUUGCCCACAAGAAGGAUGAAAGUGUU |  |  | 12.8 | 11.3
UGGUACUAAGGAGGAUAUGGGAAGAUACAUGAGGAUCACCCAUGUUUAAGAAUGCCGAGAGGCAACUAGAAGGCCCUAGUACCU |  |  | 415 | 21.9
GCAUGCAUAGCGAUAUGAUCGAGAGAUCAUGUCGCUAAAUUUAGAAGGACAUGAGGAUCACCCAUGUAGGAUAUGGGAGCAUGC |  |  | 11.7 | 7.72
UUACUGUAAUAGAAGGGUAUUUGGGUUUUACAUGAGGAUCACCCAUGUUUUAUAGGAUAUGUUUAUAGUUUUUAAUCAAGUUUA | 91.1 | 68.7 |  | 
GAAUAAUUGAUCCAUUUUUAAAACAUGAGGAUCACCCAUGUGCAGGAUAUCGUGAGAGUUAAAUACGAGAAGGGCAAGAACUGU | 123 | 173 |  | 
UUCCGGGUGCAGAAGGGAUAGGCCUAUUUUCGUGGUAUCCAAACCUUACAUGAGGAUCACCCAUGUCAGGAUAUGCCCACGGAA | 4.93 | 4.72 |  | 
UAAGUAUGUUGAGGAUAUUAUGUUUGGUGAGAUGACAUGAGGAUCACCCAUGUGUUAUCAGUUCUUAAGAAGGCAACAUACUUA |  |  | 25.7 | 17.8
UGAUAGGACAGAGGAUAUACGUGCUAGAGAUACUAGCAAAGUUUCCUGACAUGAGGAUCACCCAUGUAGAAGGCUGUCCUAUCU | 6.56 | 20.9 |  | 
CUGUGUCCGCAGGAUAUGUUAUCCUGAAGGAUCACAGAAGGGCGGACAUGAGGAUCACCCAUGUGAGCCAAAGA | 16.2 | 17.3 |  | 
GGGUACAUGGGAGGAUAUCAUGUAGAUACAUGAGGAUCACCCAUGUCGAUGGAGACAUCGGAGAUUGAGAAGGCCCAUGUACCG |  |  | 696 | 36.1
CUUGAUCUUGUCAGGAUAUACCUGCCUAGUUGGAGGUAGAAGGGACAUGAGGAUCACCCAUGUAGCCAACCGAC | 16.9 | 19.2 |  | 
GUAGGGUCAGGAUAUACUGGCUGAGGGAUGUAUUGUAGUUGGUAGAAGGGACAUGAGGAUCACCCAUGUAAGAA | 36 | 26.1 |  | 
AACUCACAUGAGGAUCACCCAUGUGAGGAUAUGAUACUAUGUACUUCGGUACAUAGUAUCAGAAGGCAUGUGGA | 14.4 | 18.9 |  | 
GGUUGGCGAGGAUAUACAUGAGGAUCACCCAUGUGGUCCUGCGGUGGUUUCGCCCUUUGUAGAAGGCGCGGGUC | 40.9 | 40.5 |  | 
GGUUGGCGAGGAUAUACAUGAGGAUCACCCAUGUGGUCCUGCGAUGGUGUCGCCCUUUGUAGAAGGCGCGGGUC | 45 | 42.5 |  | 
ACGUGACAUGAGGAUCACCCAUGUGAGGAUAUCUGGAUAAUUUUUAUUUUAGAUAUCCAGAGAAGGCACAUGUU | 206 | 173 |  | 
